The source made the active and inactive calls. The calls are words filed in the database; no cut-off is given here.

Test [1] is described as follows: Binding affinity to Htg21 telomeric G-quadruplex DNA (unknown origin) at 40 uM after 30 mins by SPR analysis. A general note: SPR reads the build-up and loss of mass on a sensor chip optically.
In test [2] the target is T1, Nucleoside diphosphate kinase B (Homo sapiens, UniProt P22392). Kind of test: Binding affinity to NM23-H2 (unknown origin) up to 40 uM by SPR analysis.
Test [3] is described as follows: Binding affinity to biotin-labeled 18-mer duplex DNA hairpin (unknown origin) at 40 uM after 30 mins by SPR analysis.
Test [4] deals with T1, Nucleoside diphosphate kinase B. Nature of the test: Binding affinity to N-terminal NT-647-NHS labeled NM23-H2 (unknown origin) after 30 mins by MST analysis. The method in brief: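 NM23-H2 N-terminally labeled with RED-NHS dye (20 μM protein, 30 min dark, RT), free dye removed; 200 nM labeled protein with compound from 500 μM, 16 twofold steps, 30 min RT in 50 mM Tris-HCl pH 7.4, 150 mM NaCl, 10 mM MgCl2, 0.05% Tween-20; KD at half-plateau.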

For test [5] the target is unchanged. Nature of the test: Binding affinity to NM23-H2 (unknown origin) by SPR analysis.
Test [6] has the same target. Nature of the test: Binding affinity to NM23-H2 (unknown origin) assessed as ratio of Kd for protein interaction with biotin-labeled Pu22 c-myc G-quadruplex DNA in presence and absence of compound after 1 hr by ELISA. Background: In an ELISA, binding on a coated surface is turned into a signal by an enzyme label.

T1 sequence (P22392 whole entry): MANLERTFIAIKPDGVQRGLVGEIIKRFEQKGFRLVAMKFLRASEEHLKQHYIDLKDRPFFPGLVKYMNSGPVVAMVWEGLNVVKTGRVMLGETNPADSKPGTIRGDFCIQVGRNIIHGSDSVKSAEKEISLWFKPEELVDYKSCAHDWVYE

`O=c1c2cc(F)c(NCCCN3CCOCC3)cc2nc2n1CC/C2=C\c1ccc(C(F)(F)F)cc1`: the result in test [1], in test [2] and in test [3] was inactive.

As to `COc1ccc(/C=C2\CCn3c2nc2cc(NCCCN4CCOCC4)c(F)cc2c3=O)cc1`, the outcome in test [1] and in test [3] was inactive. Besides, the Kd is 25.6 µM in test [4] and 28.4 µM in test [5].

In the case of `CCN(CC)c1ccc(/C=C2\CCn3c2nc2cc(NCCN(C)C)c(F)cc2c3=O)cc1`, the result in test [1], in test [2] and in test [3] was inactive. In test [4], this molecule came in with a Kd of 45.7 µM.

Turning to `O=c1c2cc(F)c(N3CCOCC3)cc2nc2n1CC/C2=C\c1ccc(OCc2ccccc2)cc1O`, the outcome in test [1], in test [2] and in test [3] was inactive. This molecule yielded a Kd in test [4] of 56 µM.

With `O=c1c2cc(F)c(NCCCN3CCOCC3)cc2nc2n1CC/C2=C\c1ccc(F)cc1`, the result in test [1], in test [2] and in test [3] was inactive. In test [4], this molecule came in with a Kd of 44.2 µM.

Turning to `CN(C)CCCNc1cc2nc3n(c(=O)c2cc1F)CC/C3=C\c1ccc(Oc2ccccc2)cc1`, the outcome in test [1] and in test [3] was inactive. Besides, the Kd is 16.3 µM in test [4] and 12.4 µM in test [5].

Regarding `CCN(CC)c1ccc(/C=C2\CCn3c2nc2cc(NCCCN4CCOCC4)c(F)cc2c3=O)cc1`, the result in test [1], in test [2] and in test [3] was inactive.

Consider `CCN(CC)CCCNc1cc2nc3n(c(=O)c2cc1F)CC/C3=C\c1ccc(OCc2ccccc2)cc1`, for which the result in test [1] and in test [3] was inactive. Moreover, the Ratio in test [6] is above 3. Moreover, the Kd in test [4] was determined as 20.6 µM; in test [5], 14.6 µM.

In the case of `CCN(CC)CCCNc1cc2nc3n(c(=O)c2cc1F)CC/C3=C\c1ccc(N2CCCCC2)cc1`, the outcome in test [1], in test [2] and in test [3] was inactive.

On to `CCN(CC)CCCNc1cc2nc3n(c(=O)c2cc1F)CC/C3=C\c1ccc(OC)cc1`, for which the result in test [1] and in test [3] was inactive. The values for the Kd in test [4] and in test [5] were 23.5 µM and 15.4 µM, respectively.

Take `CCN(CC)CCCNc1cc2nc3n(c(=O)c2cc1F)CC/C3=C\c1ccc(F)cc1`: the outcome in test [1], in test [2] and in test [3] was inactive. Moreover, the affinity in test [4], expressed as Kd, was 61.6 µM.

Turning to `O=c1c2cc(F)c(NCCCN3CCOCC3)cc2nc2n1CC/C2=C\c1ccc(OCc2ccccc2)cc1O`, the result in test [1] and in test [3] was inactive. Further, the Kd in test [4] turned out to be 16.9 µM; in test [5], 14.3 µM.

On to `C#CCOc1ccc(/C=C2\CCn3c2nc2cc(NCCCN(C)C)c(F)cc2c3=O)cc1`, for which the outcome in test [1] and in test [3] was inactive. The dissociation constant (Kd) was 8.9 µM in test [4] and 25.6 µM in test [5].

`CCN(CC)CCCNc1cc2nc3n(c(=O)c2cc1F)CC/C3=C\c1ccccc1OC`: the result in test [1], in test [2] and in test [3] was inactive. Moreover, binding in test [4] was put at a Kd of 72.8 µM.

As for `CC(C)Oc1ccc(/C=C2\CCn3c2nc2cc(NCCCN(C)C)c(F)cc2c3=O)cc1`, the outcome in test [1] and in test [3] was inactive. In addition, in test [6], the Ratio was above 3. For the same molecule, the results for the Kd in test [4] and in test [5] were 15.4 µM and 9.6 µM, respectively.

As to `CN(C)CCCNc1cc2nc3n(c(=O)c2cc1F)CC/C3=C\c1ccc(/C=C/c2ccccn2)cc1`, the outcome in test [1] and in test [3] was inactive. In addition, the Ratio in test [6] is above 3. Besides, the Kd in test [4] amounted to 10.8 µM; in test [5] it was 8.5 µM.

As for `CN(C)CCCNc1cc2nc3n(c(=O)c2cc1F)CC/C3=C\c1ccc(O)c(O)c1`, the outcome in test [1] and in test [3] was inactive. Further, the Kd in test [4] was 10.7 µM; in test [5], 9.2 µM.

In the case of `CN(C)CCCNc1cc2nc3n(c(=O)c2cc1F)CC/C3=C\c1ccc(OCc2ccccc2)c(O)c1`, the outcome in test [1] and in test [3] was inactive. Further, in test [6], the Ratio was above 3. The Kd in test [4] came to 16.1 µM; in test [5] it was 13.2 µM.

As to `C#CCOc1ccc(/C=C2\CCn3c2nc2cc(NCCN(C)C)c(F)cc2c3=O)cc1`, the outcome in test [1], in test [2] and in test [3] was inactive. The molecule also yielded a Kd in test [4] of 27.5 µM.

Turning to `CCN(CC)CCCNc1cc2nc3n(c(=O)c2cc1F)CC/C3=C\c1cc(OC)c(OC)c(OC)c1`, the result in test [1] and in test [3] was inactive. The Kd stood at 28.2 µM in test [4] and 16.3 µM in test [5].

For the molecule `CCCOc1ccc(/C=C2\CCn3c2nc2cc(NCCCN(C)C)c(F)cc2c3=O)cc1`, the result in test [1] and in test [3] was inactive. Further, the figures for the Kd in test [4] and in test [5] were 21 µM and 20.6 µM, respectively.

In the case of `CCN(CC)CCCNc1cc2nc3n(c(=O)c2cc1F)CC/C3=C\c1ccc(C(C)C)cc1`, the result in test [1], in test [2] and in test [3] was inactive.

Take `O=c1c2cc(F)c(NCCCN3CCOCC3)cc2nc2n1CC/C2=C\c1ccc(N2CCCCC2)cc1`: the outcome in test [1], in test [2] and in test [3] was inactive.

In the case of `CCN(CC)CCCNc1cc2nc3n(c(=O)c2cc1F)CC/C3=C\c1ccc(N2CCOCC2)cc1`, the result in test [1], in test [2] and in test [3] was inactive. Binding in test [4] was put at a Kd of 55.3 µM.

As for `COc1ccc(/C=C2\CCn3c2nc2cc(NCCCN(C)C)c(F)cc2c3=O)cc1OC`, the result in test [1] and in test [3] was inactive. Besides, the Kd in test [4] amounted to 19.2 µM; in test [5] it was 15.8 µM.

As to `CCN(CC)CCCNc1cc2nc3n(c(=O)c2cc1F)CC/C3=C\c1ccc(OCc2ccccc2)c(O)c1`, the result in test [1] and in test [3] was inactive. Further, the Ratio in test [6] is above 3. The Kd in test [4] turned out to be 25.8 µM; in test [5], 16.7 µM.

As for `CCN(CC)CCCNc1cc2nc3n(c(=O)c2cc1F)CC/C3=C\c1ccc(/C=C/c2ccccn2)cc1`, the outcome in test [1] and in test [3] was inactive. In addition, in test [6], the Ratio was in the range of 2.1 to 2.6. For the same molecule, the Kd in test [4] was 20.8 µM; in test [5], 13.8 µM.

With `CCN(CC)CCCNc1cc2nc3n(c(=O)c2cc1F)CC/C3=C\c1ccc(C(F)(F)F)cc1`, the outcome in test [1], in test [2] and in test [3] was inactive. The Kd in test [4] was 59.4 µM.

As for `CCN(CC)CCCNc1cc2nc3n(c(=O)c2cc1F)CC/C3=C\c1ccc(N(CC)CC)cc1O`, the result in test [1] and in test [3] was inactive. For the same molecule, the Ratio in test [6] lay in the range of 2.1 to 2.6. Also, the figures for the Kd in test [4] and in test [5] were 11.7 µM and 13.9 µM, respectively.

Regarding `COc1cc(/C=C2\CCn3c2nc2cc(NCCCN4CCOCC4)c(F)cc2c3=O)cc(OC)c1OC`, the outcome in test [1] and in test [3] was inactive. Also, the Kd was 23.6 µM in test [4] and 18.5 µM in test [5].

As to `COc1cc(/C=C2\CCn3c2nc2cc(NCCCN(C)C)c(F)cc2c3=O)cc(OC)c1OC`, the result in test [1] and in test [3] was inactive. Besides, the Ratio in test [6] was 2.1 to 2.6. Besides, the Kd in test [4] worked out at 18.4 µM; in test [5] it was 16.8 µM.

Consider `CN(C)CCNc1cc2nc3n(c(=O)c2cc1F)CC/C3=C\c1ccc(C=O)cc1`, for which the result in test [1], in test [2] and in test [3] was inactive. Also, the Kd in test [4] came out at 68 µM.

In the case of `CC(C)c1ccc(/C=C2\CCn3c2nc2cc(NCCCN4CCOCC4)c(F)cc2c3=O)cc1`, the result in test [1], in test [2] and in test [3] was inactive.

`O=Cc1ccc(/C=C2\CCn3c2nc2cc(NCCCN4CCOCC4)c(F)cc2c3=O)cc1`: the result in test [1] and in test [3] was inactive. In addition, the Kd in test [5] was determined as 38 µM.

Consider `O=c1c2cc(F)c(NCCCN3CCOCC3)cc2nc2n1CC/C2=C\c1ccc(N2CCOCC2)cc1`, for which the result in test [1], in test [2] and in test [3] was inactive.

Consider `CCN(CC)CCCNc1cc2nc3n(c(=O)c2cc1F)CC/C3=C\c1ccc(OC)c(OC)c1`, for which the outcome in test [1] and in test [3] was inactive. For the same molecule, the Kd in test [4] was determined as 25.1 µM; in test [5] it was 17.1 µM.

In the case of `COc1cc(/C=C2\CCn3c2nc2cc(NCCCN(C)C)c(F)cc2c3=O)cc(OC)c1O`, the result in test [1] and in test [3] was inactive. Also, the results for the Kd in test [4] and in test [5] were 16.5 µM and 13.3 µM, respectively.

One may read the Kd as a measure of binding affinity in units of concentration. High values mean lower affinity, low ones higher affinity.

Source of the values: ChEMBL document CHEMBL4017489, “Design, Synthesis, and Evaluation of New Selective NM23-H2 Binders as c-MYC Transcription Inhibitors via Disruption of the NM23-H2/G-Quadruplex Interaction” (J Med Chem, 2017).
